Source: PubChem BioAssay
MPTP block = inhibitors of mitochondrial permeability transition pore. isolated mouse mitochondria, Ca2+ swelling absorbance, 30 min. inhibition, % at 10 µM. hit rate 1.4% among 360,000;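 active means inhibition of 50% or more, scaled per plate between neutral and stimulator controls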
GPR7 antag = human neuropeptides B/W receptor 1 antagonism | AID 1861 | hit rate 1.1% among 290,000 | GPR7-expressing cells, fluorescence antagonist assay | P48145 | inhibition, % at 4.4 µM; in the data active means inhibition above about 16%, passing the limit was not always enough;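 further: cells stimulated with the agonist NPW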
Target sequence (P48145 whole entry, looked up): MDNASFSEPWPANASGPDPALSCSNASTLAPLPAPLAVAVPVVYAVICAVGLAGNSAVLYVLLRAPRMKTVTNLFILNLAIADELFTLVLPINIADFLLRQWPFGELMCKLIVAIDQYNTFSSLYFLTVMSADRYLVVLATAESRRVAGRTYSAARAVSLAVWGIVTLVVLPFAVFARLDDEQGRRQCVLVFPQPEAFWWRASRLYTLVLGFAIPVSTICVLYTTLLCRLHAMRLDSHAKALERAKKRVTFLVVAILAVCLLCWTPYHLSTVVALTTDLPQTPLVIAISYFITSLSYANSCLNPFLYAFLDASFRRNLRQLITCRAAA
TAAR1 antagonist = antagonists of human TAAR1; hit rate 1.5% among 360,000; AID 624466; inhibition, % at 3 µM; CHO RD-HGA16 TAAR1, Fluo-8 calcium fluorescence, antagonist; Q96RJ0;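 active means inhibition above a per-plate cutoff, the mean inhibition of test compounds on that plate plus 3 SD, cut at about 49% in these data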
Target sequence (Q96RJ0 whole entry, looked up): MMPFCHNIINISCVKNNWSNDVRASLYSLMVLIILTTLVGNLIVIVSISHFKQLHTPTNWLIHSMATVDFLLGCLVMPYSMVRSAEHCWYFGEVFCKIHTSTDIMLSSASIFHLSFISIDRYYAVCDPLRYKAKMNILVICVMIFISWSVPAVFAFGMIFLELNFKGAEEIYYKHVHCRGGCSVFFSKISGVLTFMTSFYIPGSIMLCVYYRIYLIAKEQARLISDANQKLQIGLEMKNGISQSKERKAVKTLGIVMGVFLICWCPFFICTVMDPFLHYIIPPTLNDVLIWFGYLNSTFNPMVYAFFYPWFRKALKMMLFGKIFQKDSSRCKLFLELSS
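Material: RD-HGA16 CHO cells with stable hTAAR1 and Gα16; Dosing: single nominal final test compound concentration of 3 µM; Schedule: seeding 17-24 h prior, 75-min 37 °C, 30-min RT dye loading; Detection: kinetic Fluo-8 calcium fluorescence measurement; Measure: % inhibition from peak post-agonist over basal fluorescence ratio; Benchmarks: vehicle and agonist controls.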
DAGLB inh = blocks human DAGLB lipase activity | HEK293T DAGLB membrane lysate, EnzChek fluorogenic substrate | hit rate 0.059% among 340,000 | Q8NCG7 | inhibition, % at 5.17 µM; in the data active means inhibition above about 34%
TAAR1 agonist = human TAAR1 agonism. Q96RJ0. CHO RD-HGA16 TAAR1, Fluo-8 calcium fluorescence; vehicle wells 0%, saturating PEA agonist 100%. activation, % at 3 µM. hit rate 0.99% among 360,000;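 active means activation above the mean activation of all test compounds in the run plus 3 SD, cut at about 38% in these data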
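Benchmarks: low control DMSO, high control PEA (EC100); System: CHO RD-HGA16 cells carrying human TAAR1 plus Gα16; Detection: Fluo-8 fluorescence, 5 s baseline then 140 s kinetic read; Schedule: 17-24 h plating, Fluo-8 75 min 37 °C, 30 min RT; Read-out basis: % activation from peak over basal fluorescence ratio, DMSO-to-PEA scaled.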
TAAR1 nonsel count = nonselective antagonism, TAAR1 counter-screen; shares compounds with TAAR1 antagonist; counterscreen cell line, calcium fluorescence, antagonist mode; inhibition, % at 3 µM; hit rate 77% among 2,400; in the data active means inhibition above about 22%;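 further: CHO-Ga16 host cells stimulated with ATP at an EC80 level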
TAAR1 ant conf = confirmation of human TAAR1 antagonists; shares compounds with TAAR1 antagonist; TAAR1-expressing cells, fluorescence antagonist read-out; inhibition, % at 3 µM; hit rate 40% among 2,400; AID 651785; in the data active means inhibition above about 49%;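 further: CHO-Ga16 host cells challenged with agonist PEA near its EC80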
Ga16 nonsel ag = counter-screen for TAAR1 antagonists: nonselective Ga16 agonists | shares compounds with TAAR1 antagonist | Ga16-expressing cells, calcium fluorescence, agonist counterscreen | hit rate 18% among 2,400 | activation, % at 3 µM; in the data active means activation above about 12%
TAAR1 ag counter = counter-screen for human TAAR1 antagonists: TAAR1 agonists. shares compounds with TAAR1 antagonist. hTAAR1 cell line, fluorescence activation, agonist mode. activation, % at 3 µM. hit rate 2% among 2,400; in the data active means activation above about 37%;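 further: CHO cells stably expressing TAAR1 with calcium dye readout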
Of the large screens only hits and unclear results are named; the others gave an inactive call (follow-up assays come after a bar, where shown). Only some compounds are listed: those with a hit (about 4% of all), similar ones and a draw of the others.

COc1ccc(/C=N/NC(=O)c2cccc(NC(=O)c3ccccc3Cl)c2)c(OC)c1	TAAR1 antagonist 59.6 | TAAR1 nonsel count 24.2 | TAAR1 ant conf inactive | Ga16 nonsel ag inactive | TAAR1 ag counter inactive
O=[N+]([O-])c1ccc(/C=N/Nc2nc(NCc3ccccc3)nc(N3CCOCC3)n2)cc1	none
O=C(CSc1nnc(-c2ccccc2)o1)c1nnc(-c2ccccc2)o1	none
CCN(Cc1ccccc1)C(=O)CSc1ncn[nH]1	none
Cc1ccc(Sc2ncccc2C(=O)NCc2cc([N+](=O)[O-])ccc2O)cc1C	TAAR1 antagonist 60.4 | TAAR1 nonsel count 28.9 | TAAR1 ant conf inactive | Ga16 nonsel ag inactive | TAAR1 ag counter inactive
Nc1ccc2c(Cl)cc(Cl)cc2c1	none (no result: GPR7 antag)
Cc1ccc(C)c(N2CCN(C(=O)c3ccc(CS(=O)(=O)c4ccccc4C)o3)CC2)c1	TAAR1 antagonist 64.1 | TAAR1 nonsel count 36.6 | TAAR1 ant conf 51.2 | Ga16 nonsel ag inactive | TAAR1 ag counter inactive
Cc1ccc(C)c(OCCC(=O)OCC(=O)Nc2ccc(C)c(S(=O)(=O)N3CCCCC3)c2)c1	TAAR1 antagonist 53 (no result: GPR7 antag) | TAAR1 nonsel count 39 | TAAR1 ant conf inactive | Ga16 nonsel ag inactive | TAAR1 ag counter inactive
CCCCCC(=O)N1C[C@@H](n2cc(C3CC3)nn2)[C@H](O)C[C@@H]1c1ccccc1	none (no result: GPR7 antag)
O=C(CN(c1ccccc1)S(=O)(=O)c1ccccc1)NCCSc1nc2ccccc2s1	TAAR1 antagonist 71 | TAAR1 nonsel count 36 | TAAR1 ant conf 62 | Ga16 nonsel ag inactive | TAAR1 ag counter inactive
CCN(CC(=O)Nc1ccc(OC)cc1)CC(=O)Nc1cccc(C#N)c1	none
COc1cc(C2NC(=S)NC(c3ccccc3)=C2C(C)=O)cc(Cl)c1OCC(=O)O (centres undefined)	none
COc1ccccc1N(C)S(=O)(=O)c1ccc(C(=O)Nc2cccc(Br)c2)cc1	TAAR1 antagonist 70 (no result: GPR7 antag) | TAAR1 nonsel count 36 | TAAR1 ant conf inactive | Ga16 nonsel ag inactive | TAAR1 ag counter inactive
OC(c1ccccc1)(c1ccccc1)C1CCN(CCCOc2ccc(-c3ccc(F)cc3F)cc2)CC1	TAAR1 antagonist 52 (no result: MPTP block, GPR7 antag, DAGLB inh) | TAAR1 nonsel count 42 | TAAR1 ant conf inactive | Ga16 nonsel ag 18 | TAAR1 ag counter inactive
CCOC(=O)C1=C[C@@H](C2CCCC2)N(S(=O)(=O)c2ccc([N+](=O)[O-])cc2)[C@H]1c1ccccc1	none (no result: GPR7 antag, DAGLB inh)
CC(=O)c1cccc(NC(=O)c2cccc3c(-c4cccc(C(N)=O)c4)coc23)c1	TAAR1 antagonist 85.4 (no result: GPR7 antag, DAGLB inh) | TAAR1 nonsel count 41.5 | TAAR1 ant conf 56.2 | Ga16 nonsel ag 12.7 | TAAR1 ag counter inactive
CC(C)(C)OC(=O)NCCCC[C@H](NC(=O)c1nc[nH]c1C(=O)NCC(=O)OCc1ccccc1)C(=O)OC(C)(C)C	TAAR1 antagonist 55 | TAAR1 nonsel count 23 | TAAR1 ant conf inactive | Ga16 nonsel ag inactive | TAAR1 ag counter inactive
Oc1[nH]c2ccccc2c1N=Nc1nc(Nc2ccccc2)nc(N2CCOCC2)n1	TAAR1 antagonist 53.1 | TAAR1 nonsel count 28.9 | TAAR1 ant conf inactive | Ga16 nonsel ag inactive | TAAR1 ag counter inactive
NC(=O)c1nsc(C(=O)N(c2ccccc2)C(C(=O)NC2CCCCC2)c2ccc(O)cc2)c1N (centres undefined)	TAAR1 antagonist 64 | TAAR1 nonsel count 25 | TAAR1 ant conf inactive | Ga16 nonsel ag inactive | TAAR1 ag counter inactive
C/C(=N\Nc1cc(C)nc(-c2ccccc2O)n1)c1ccccc1O	TAAR1 antagonist 59 | TAAR1 nonsel count 30 | TAAR1 ant conf inactive | Ga16 nonsel ag inactive | TAAR1 ag counter inactive
O=C(CN1CC(c2ccccc2)CC1=O)OCc1cccc(Br)c1 (centres undefined)	none
COc1ccc(NC(=O)C2(C)CCN2Cc2ccccc2Cl)cc1OC (centres undefined)	none (no result: GPR7 antag, DAGLB inh)
O=C(O)CC(c1ccccc1)c1ccc2c(c1)OCO2 (centres undefined)	none (no result: GPR7 antag)
CCCCN(C)CC(O)Cn1cc(/C=C/C(=O)c2cccs2)c2ccccc21 (centres undefined)	none (no result: TAAR1 antagonist, TAAR1 agonist)
Cc1cc(Br)cc(Br)c1OCC(=O)NNC(=O)Nc1ccccc1	none (no result: GPR7 antag)
O=C(CCSCc1cccc(F)c1)NCCc1ccccc1	TAAR1 antagonist 56 | TAAR1 nonsel count inactive | TAAR1 ant conf 69 | Ga16 nonsel ag inactive | TAAR1 ag counter inactive
COC(=O)c1ccc(/C=C(\C#N)c2nc3ccccc3s2)cc1	none
COc1cccc(-c2c(C(=O)N/N=C/c3ccncc3)nnn2-c2nonc2N)c1	none
COc1ccc(C(=O)NCCc2c[nH]c3ccccc23)cc1[N+](=O)[O-]	TAAR1 antagonist 63 | TAAR1 nonsel count 27 | TAAR1 ant conf inactive | Ga16 nonsel ag inactive | TAAR1 ag counter inactive
Cn1c(C(=O)N2CCC(C(=O)N3CCN(Cc4ccc5c(c4)OCO5)CC3)CC2)cc2sccc21	none
CCc1ccc(OCCNC(=O)c2ccccc2SCc2ccc(F)cc2)cc1	TAAR1 antagonist 54 | TAAR1 nonsel count 26 | TAAR1 ant conf inactive | Ga16 nonsel ag inactive | TAAR1 ag counter inactive
COC(=O)c1cccc(Nc2nc(-c3cccnc3)nc3ccccc23)c1	TAAR1 antagonist 67 | TAAR1 nonsel count 27 | TAAR1 ant conf inactive | Ga16 nonsel ag inactive | TAAR1 ag counter inactive
O=C(COc1ccccc1C(=O)c1cnn(-c2ccccc2)c1)Nc1ccccc1	TAAR1 antagonist 53.2 | TAAR1 nonsel count 24.0 | TAAR1 ant conf inactive | Ga16 nonsel ag inactive | TAAR1 ag counter inactive
CC(C)(C)OC(=O)NCCCCCNC(=O)c1nc[nH]c1C(=O)NCC(=O)OCc1ccccc1	TAAR1 antagonist 78 (no result: GPR7 antag) | TAAR1 nonsel count 38 | TAAR1 ant conf 62 | Ga16 nonsel ag 13 | TAAR1 ag counter inactive
COc1ccc(NC(=O)CC2C(=O)N(C)C(=S)N2CCc2ccccc2F)cc1 (centres undefined)	TAAR1 antagonist 57 | TAAR1 nonsel count 37 | TAAR1 ant conf 56 | Ga16 nonsel ag 12 | TAAR1 ag counter inactive
COc1ccc2ccc3c(c2c1)N=CC1(O3)N(C)c2ccccc2C1(C)C (centres undefined)	none (no result: TAAR1 antagonist, TAAR1 agonist)
COc1cccc(C(O)c2ncc(-c3ccc(C(F)(F)F)cc3)[nH]2)c1 (centres undefined)	none (no result: GPR7 antag, DAGLB inh)
Cc1ccc(C(=O)Nc2cccc(C(F)(F)F)c2)cc1Nc1ncnc2nc[nH]c12	TAAR1 antagonist 51.8 (no result: GPR7 antag) | TAAR1 nonsel count 32.0 | TAAR1 ant conf inactive | Ga16 nonsel ag inactive | TAAR1 ag counter inactive
O=C(Nc1cccc(/C=C/c2ccccn2)c1)c1ccc(-n2cncn2)c([N+](=O)[O-])c1	TAAR1 antagonist 73 (no result: GPR7 antag) | TAAR1 nonsel count 40 | TAAR1 ant conf 61 | Ga16 nonsel ag 14 | TAAR1 ag counter inactive
